In the library only some 1.8% were active in any assay of this set; here they are far more common.
Ins promoter up – insulin promoter activators in MIN6 cells, imaging, high-content screening, mouse beta cells; MIN6 insulin promoter-GFP reporter; stronger effect = higher value; z-score at 5 µM; 0.3% of 190,000 active;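 active = z-score above 3 at 5 µM with at least 500 cells counted in the well; inconclusive = wells under 500 cells, flagged as cytotoxic or low count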
NCF1 inh – p47phox/p22phox peptide binding inhibitors, primary screen, biochemical, uHTS, NADPH oxidase regulatory subunit. 0.53% of 220,000 active. fluorescence polarization, 2 h. inhibition, % at 24.7 µM;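 active = inhibition above about 30%, limit read from the data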;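 note: 0% = p47phox with labelled peptide and 100% = labelled peptide alone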
Target sequence (P14598 whole entry, looked up): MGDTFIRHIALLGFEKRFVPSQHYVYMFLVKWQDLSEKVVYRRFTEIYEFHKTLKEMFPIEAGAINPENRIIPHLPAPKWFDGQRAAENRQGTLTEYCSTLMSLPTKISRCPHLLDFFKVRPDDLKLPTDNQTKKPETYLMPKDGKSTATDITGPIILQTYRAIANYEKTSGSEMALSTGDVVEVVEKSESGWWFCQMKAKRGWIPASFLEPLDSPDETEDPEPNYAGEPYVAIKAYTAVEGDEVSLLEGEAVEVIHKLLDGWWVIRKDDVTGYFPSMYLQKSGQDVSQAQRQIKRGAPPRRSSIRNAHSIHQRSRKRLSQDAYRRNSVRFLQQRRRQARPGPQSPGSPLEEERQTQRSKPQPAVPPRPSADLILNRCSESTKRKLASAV
TNAP inh hiacc – human TNAP enzyme inhibitors, primary screen, biochemical, luminescent, high phosphate acceptor level, uHTS; purified TNAP, CDP-star luminescence, 1 M DEA; 0.03% of 200,000 active; Alkaline phosphatase, tissue-nonspecific isozyme (Homo sapiens), P05186; inhibition, % at 20 µM;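 active = over 50% inhibition of tissue-nonspecific alkaline phosphatase at 20 µM in the single-dose screen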;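 note: plate controls were DMSO wells for no effect and EDTA-quenched wells as full inhibition for full effect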
Autophagy mod – autophagy modulators in MEF cells, primary screen, imaging, high-content, MEF GFP-LC3 | MEF GFP-LC3 puncta imaging; test concentration mostly 10 µM | calls only at 10 µM (by protocol) | 0.98% of 190,000 active | AID 463193, 2010;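 active = percentage of spot-positive cells more than 3 SD above its plate mean, without a fluorescence outlier flag or 80% toxicity; inconclusive = no clear call, values can overlap the other calls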;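 note: spot-positive cell cutoff set from DMSO-treated cells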
TNAP inh noacc – human TNAP enzyme inhibitors, primary screen, biochemical, luminescent, no phosphate acceptor, uHTS; purified TNAP, CDP-star luminescence, 30 min; inhibition, % at 20 µM; 0.26% of 200,000 active;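 active = tissue-nonspecific alkaline phosphatase inhibition above about 50% at 20 µM in the single-dose screen, limit read from the data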;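 note: 0% = DMSO negative control and 100% = EDTA positive control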
TNAP act hi DEA – TNAP activators at high phosphate acceptor level, primary screen, biochemical, luminescence, uHTS; 200,000 tested, under 10 active; AID 1136, 2008; activation factor at 20 µM; Alkaline phosphatase, tissue-nonspecific isozyme (Homo sapiens), P05186; purified TNAP, CDP-star luminescence, 1 M DEA, 30 min; stronger effect = higher value; 0 = EDTA background, 1 = DMSO-only activity;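 active = activation factor at least 2 at 20 µM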
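Assay system: human TNAP; Input: enzyme diluted 1/800 final; Reagent: CDP-star luminogenic substrate at 100 µM final; Timing: 30 min, room temperature; Signal: luminescence; Evaluation: TNAP activation factor scaled between EDTA and DMSO control wells.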
The depositor's hits bear a star; i = inactive; u = inconclusive; x = not tested or not shown; + = active, no number.

SMILES	Ins promoter up	NCF1 inh	TNAP inh hiacc	Autophagy mod	TNAP inh noacc	TNAP act hi DEA
NC(=O)c1cccc(S(=O)(=O)N2CCCCC2)c1	-0.47	-4	-4	i	-14	1
Cc1ccc(NC(=O)c2ccc(Nc3c([N+](=O)[O-])cc([N+](=O)[O-])cc3[N+](=O)[O-])cc2)cc1	u	-18	54*	i	-6	0.5
COc1ccc(OCc2nc(N)nc(Nc3ccccc3OC)n2)cc1	x	99*	-3	i	-4	1
C/C(=N\NC(=O)C(=O)N/N=C(\C)c1cccc(O)c1)c1cccc(O)c1	0.54	-3	-3	i	55*	1
COc1ccc(S(=O)(=O)N2CCOC2CNC(=O)C(=O)NCCc2ccc(OC)c(OC)c2)cc1 (stereo unspecified)	0.09	-12	-5	+	-8	1.1
N#Cc1c(C(F)(F)F)cc(-c2ccccc2)[nH]c1=O	x	-9	-2	i	-8	1
COCCCn1c(SCc2nnc(-c3ccc(OC)c(OC)c3)o2)nc2ccccc2c1=O	-1.8	-6	1	i	-1	1
CC(C)(C)C1CCC(C(=O)OCC(=O)c2ccc[nH]2)CC1 (stereo unspecified)	0.16	-16	0	i	-8	1
O=C(CSc1nnc(COc2ccccc2)n1Cc1ccco1)c1ccc(F)cc1	0.55	-5	-2	+	-3	1
CCc1ccc(-c2csc(NC(=O)Oc3ccccc3)n2)cc1	0.27	30*	0	i	-8	1
O=C(Cc1csc(Nc2nc(=S)[nH]c3ccccc23)n1)N1CCN(c2cccc(C(F)(F)F)c2)CC1	-0.65	-12	2	+	-13	1
O=C(O)C1CCCCC1C(=O)NCCCn1ccnc1 (stereo unspecified)	x	36*	-3	i	-4	1
O=C(c1ccc(Cl)cc1)c1cc([N+](=O)[O-])ccc1N1CCOCC1	0.32	0	2	+	-2	1
O=c1[nH]c(CN2CCN(S(=O)(=O)c3ccccc3C(F)(F)F)CC2)nc2sc3c(c12)CCCC3	0.27	-73	0	i	-27	1
CCOC(=O)CC1C(=O)NCCN1S(=O)(=O)c1ccc(Cl)cc1Cl (stereo unspecified)	3.3*	-2	-6	i	-6	1.1
O=C(N/N=C/c1ccc[nH]1)c1ccccc1[N+](=O)[O-]	0.07	-8	5	i	21	1
CCCOC(=O)CSc1nnc(-c2cc(OC)c(OC)c(OC)c2)o1	-0.45	-2	-2	i	-14	1
O=C1c2ccccc2C(=O)N1c1n[nH]c(CCc2ccccc2)n1	-1.3	1	0	i	57*	1
O=C(CCCN1C(=O)c2ccccc2C1=O)NC1=NCCS1	0.58	-6	-1	+	-6	1
CCOC(=O)c1ccc2c(c1)N(CC#N)C(=O)C(C)(C)O2	-0.38	-2	-7	i	-7	1.1
CC(=O)Nc1ccc(S(=O)(=O)N(C)c2ccc(OCC(=O)OCC(=O)NCc3ccco3)cc2)cc1	-0.34	-7	x	x	x	x
CC(C)N(C(=O)COC(=O)[C@@H]1CC(O)CN1S(=O)(=O)c1ccc(C(C)(C)C)cc1)C(C)C (stereo partly specified)	-0.36	-1	-6	i	-13	1.1
Cc1ccc2nc(SCC(=O)NCc3ccco3)c(C#N)cc2c1	x	33*	-7	i	-18	1.1
Cc1cc(C2N=C(N)Nc3nc4ccccc4n32)c(C)n1-c1ccccc1Cl (stereo unspecified)	0.07	41*	-6	i	-106	1.1
O=C(Nc1nc2ccccc2n1Cc1ccccc1)c1ccc(COc2ccccc2[N+](=O)[O-])o1	x	-1	-5	+	-6	1
SMILES	Ins promoter up	NCF1 inh	TNAP inh hiacc	Autophagy mod	TNAP inh noacc	TNAP act hi DEA
Cc1[nH]c2ccccc2c1/C=N/Nc1ccc([N+](=O)[O-])cc1S(=O)(=O)Nc1ccc(Cl)cc1	x	-34	39	+	26	0.6
CN(C)CC(C)(C)CN=Cc1c(O)[nH]c2ccccc12	-0.3	88*	x	x	x	x
COC(=O)c1ccc(C(NC(=O)OCc2ccccc2)/C(F)=C/[C@@H](C)C(=O)NCc2ccc(OC)c(OC)c2)cc1 (stereo partly specified)	0.08	22	-2	i	-11	1
O=C1CN(C(=O)CSc2nc3ccccc3c(=O)n2CCCN2CCOCC2)c2ccccc2N1	0.12	-17	x	x	x	x
COc1ccc(CCNC(=O)C(=O)NCC2OCCN2S(=O)(=O)c2ccc(Br)cc2)cc1OC (stereo unspecified)	-0.5	-6	-2	i	-16	1
CCOC(=O)C1=C(O)c2ccccc2C(=O)/C1=C\c1ccc(C)cc1	0.91	57*	-4	i	18	1
C/C(=N\NC(=O)COc1ccc(C)cc1Br)c1cc([N+](=O)[O-])cs1	-1.5	32*	-2	i	-1	1
COc1cc(NC(=O)c2cccnc2)ccc1-c1cc2ccccc2oc1=O	0.84	8	2	i	-2	1
Cc1n[nH]c(C)c1S(=O)(=O)N1CCOCC1	-0.05	-2	2	i	57*	1
O=c1c2c3c(sc2nc2n1CCC2)CCC3	0.44	-1	-1	i	-8	1
Cc1cc(OCC(=O)N(C(C)C)C(C)C)cc(C)c1Br	1.2	-3	1	i	2	1
COc1ccc(-c2cc3ccccc3oc2=O)cc1NC(=S)NC(=O)c1ccc2c(c1)OCCO2	0.37	25	-2	i	-5	1
CCCCOc1ccccc1NC(=O)Cn1c(-c2nonc2N)nc2ccccc21	-0.8	-2	-8	+	-15	1.1
CCCCNC(=O)Cn1c2c(c(-c3ccccc3Cl)cc1=O)CCC2	-0.04	81*	-6	i	-18	1.1
Cc1c(CCO)sc[n+]1CC(=O)OCCC12CC3CC(CC(C3)C1)C2	0.17	-11	4	i	62*	1
COc1ccc(NC(=O)c2ccccc2NC(=O)CSc2ccccc2)cc1	-0.62	-7	4	i	-1	1
O=C1C(c2c(O)[nH]c3ccccc23)=Nc2ccccc21	-0.47	93*	10	x	17	0.9
C=CCOc1ccc(C2N3CC4(CC)CN2CC(CC)(C3)C4=O)cc1 (stereo unspecified)	0.64	-10	-10	i	-12	1.1
CCn1c(SCC(=O)NC(C)C)nnc1-c1cccs1	x	-6	-1	+	-4	1

Compound activity from PubChem.
